Converted amounts (≈) assume the structure as drawn.
Assays:
AA6 = assay: Ability to inhibit growth of AA-6 cells (a mutant cell line resistant to 8-azaadenine and lacks […]) was determined; format: functional; conditions: Cricetulus griseus
Method in brief: (§1)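 Clonogenic growth assay: log-phase cells trypsinized, diluted in McCoy's 5A with dialyzed fetal calf serum, about 200 cells per dish. Cells were grown at 0.5–3000 μM for 7 days at 37.5 °C in humidified CO2, then fixed in 10% formaldehyde and stained with 0.1% crystal violet. The minimum inhibitory concentration is the lowest tested concentration giving clones of fewer than 50 cells.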

Human alphaherpesvirus 2 = assay: The minimum inhibitory concentration required to reduce HSV-2 (G) induced cytopathogenicity in primary rabbit kidney cells by 50%; format: functional
Method in brief: (§2)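 Inhibition of virus-induced cytopathogenicity in primary rabbit kidney cells. The minimal inhibitory concentration (μg/mL) is the one reducing cytopathogenicity by 50%, scored when cytopathogenicity was complete in virus-infected untreated controls. Minimal cytotoxic concentration was taken as the one causing microscopically detectable change in cell morphology; 400 μg/mL was the highest concentration tested.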

Human alphaherpesvirus 1 = assay: The minimum inhibitory concentration required to reduce HSV-1(KOS) induced cytopathogenicity in primary rabbit kidney cells by 50%; format: functional; method in brief: as §2
Mus musculus [1] = assay: Compound was evaluated for value at a dose of 200 mg/kg; format: functional
Method in brief: (§3)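 Experiment 1: 10^6 P388 cells implanted ip in groups of 6 CDF1 mice, with 30 untreated controls. Therapy began 24 h later: saline solution given ip on days 1-5. Value is T/C, %, of median life span (days postimplant) against untreated controls.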

Mus musculus [2] = assay: Compound was evaluated for value at a dose of 100 mg/kg; format: functional; method in brief: as §3
Mus musculus [3] = assay: Compound was evaluated for value at a dose of 50 mg/kg; format: functional; method in brief: as §3
Mus musculus [4] = assay: Effect on mice inoculated with P388 Lymphocytic leukemia, was studied. Compound dose is 200 mg/kg (Exp-1)Average animal body weight change of test group minus that of control animals.; format: functional
Method in brief: (§4)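 Experiment 1: P388 cells (10^6) implanted ip in CDF1 mice, 6 per group, 30 untreated controls. Dosing in saline, ip, on days 1-5, starting 24 h after implant. Reported value is the mean body weight change of the treated group minus that of the controls, in g.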

Mus musculus [5] = assay: Compound was evaluated for value at a dose of 400 mg/kg; format: functional
Method in brief: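 Experiment 2: 10^6 P388 cells implanted ip in groups of 6 BDF1 mice, with 30 untreated controls. Therapy began 24 h later: saline solution given ip on days 1-5. Value is T/C, %, of median life span (days postimplant) against untreated controls.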

[6] = system: Vesicular stomatitis virus; assay: The minimum inhibitory concentration required to reduce VSV induced cytopathogenicity in primary rabbit kidney cells by 50%; format: functional
Mus musculus [7] = assay: Effect on mice inoculated with P388 Lymphocytic leukemia, was studied. Compound dose is 400 mg/kg (Exp-1)Average animal body weight change of test group minus that of control animals; format: functional
Mus musculus [8] = assay: Compound was evaluated for median life span after tumor implantation at a dose of 400 mg/kg; format: functional
Method in brief: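 P388 leukemia cells (10^6) implanted ip in groups of 6 BDF1 mice, with 30 untreated controls. Therapy began 24 h later: compound in saline given ip on days 1-5. Recorded median life span in days after implant, T/C %, and body-weight change of treated minus control animals.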

Mus musculus [9] = assay: Effect on mice inoculated with P388 Lymphocytic leukemia, was studied. Compound dose is 100 mg/kg (Exp-1)Average animal body weight change of test group minus that of control animals.; format: functional; method in brief: as §4
Mus musculus [10] = assay: Compound was evaluated for median life span after tumor implantation at a dose of 200 mg/kg; format: functional
Method in brief: (§5)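 P388 leukemia cells (10^6) implanted ip in groups of 6 CDF1 mice, with 30 untreated controls. Therapy began 24 h later: compound in saline given ip on days 1-5. Recorded median life span in days after implant, T/C %, and body-weight change of treated minus control animals.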

Coxsackievirus = assay: The minimum inhibitory concentration required to reduce Coxsackie virus type B4 induced cytopathogenicity in primary rabbit kidney cells by 50%; format: functional
Mus musculus [11] = assay: Effect on mice inoculated with P388 Lymphocytic leukemia, was studied. Compound dose is 50 mg/kg (Exp-1)Average animal body weight change of test group minus that of control animals.; format: functional; method in brief: as §4
[12] = Ability to inhibit growth of TG-1 cells (a mutant cell line resistant to 6-thioguanine and lacks hypoxanthine-guanine phosphoribosyltransferase) was determined
Mus musculus [13] = assay: Compound was evaluated for median life span after tumor implantation at a dose of 100 mg/kg; format: functional; method in brief: as §5
Mus musculus [14] = assay: Compound was evaluated for median life span after tumor implantation at a dose of 50 mg/kg; format: functional; method in brief: as §5
CHO = assay: Ability to inhibit growth of CHO cells was determined; format: functional; conditions: Cricetulus griseus; method in brief: as §1

| SMILES | MIC (AA6) | MIC (Human alphaherpesvirus 2) | MIC (Human alphaherpesvirus 1) | T/C (Mus musculus [1]) | T/C (Mus musculus [2]) | T/C (Mus musculus [3]) | Activity (Mus musculus [4]) | T/C (Mus musculus [5]) | MIC [6] | Activity (Mus musculus [7]) | Median life span (Mus musculus [8]) | Activity (Mus musculus [9]) | Median life span (Mus musculus [10]) | MIC (Coxsackievirus) | Activity (Mus musculus [11]) | MIC [12] | Median life span (Mus musculus [13]) | Median life span (Mus musculus [14]) | MIC (CHO) |
| --- | --- | --- | --- | --- | --- | --- | --- | --- | --- | --- | --- | --- | --- | --- | --- | --- | --- | --- | --- |
| Nc1cc2[nH]ccc2c(O)n1 | 1000 µM (≈ 149 µg/mL) | > 400 µg/mL | > 400 µg/mL | 114% | 113% | 108% | -1.6 g | 126% | > 400 µg/mL | -0.7 g | 16.3 days | -0.6 g | 12.4 days | > 400 µg/mL | -0.2 g | 1000 µM (≈ 149 µg/mL) | 12.3 days | 11.7 days | 1000 µM (≈ 149 µg/mL) |
| Nc1ncnc2c1ncn2C[C@H](O)CO [(S)-DHPA] | – | > 400 µg/mL | > 400 µg/mL | – | – | – | – | – | – | – | – | – | – | – | – | – | – | – | – |
| Nc1cc2[nH]cnc2c(=O)[nH]1 [DEZAGUANINE] | 500 µM (≈ 75.1 µg/mL) | 150 µg/mL (≈ 999 µM) | 4 µg/mL (≈ 26.6 µM) | – | – | – | – | – | – | – | – | – | – | – | – | 1500 µM (≈ 225 µg/mL) | – | – | 10 µM (≈ 1.5 µg/mL) |
| NC(=O)c1ncn([C@@H]2O[C@H](CO)[C@@H](O)[C@H]2O)n1 [RIBAVIRIN] | – | > 400 µg/mL | > 400 µg/mL | – | – | – | – | – | – | – | – | – | – | – | – | – | – | – | – |
